Assay results collected from several papers.
Compare with care: the assays were run in different laboratories.
Target: Tyrosine-protein kinase Fyn (FYN, Homo sapiens, UniProt P06241)

Structure (SMILES) | read-out | action | technique | concentration | measurement | value
O=C(Nc1cnn(-c2csc(C(=O)NC3COC3)c2)c1)Nc1c(F)cccc1Cl | enzyme activity | inhibitor | – | 5 µM | remaining activity | 90.3%
Cc1cnc(NC2CCOCC2)nc1-n1cnc(C(=O)NC(CN)c2cc(F)cc(Cl)c2)c1 (stereo not shown) | enzyme activity | inhibitor | radiometric | 1 µM | remaining activity | 100%
CC(C)(O)[C@H]1CC[C@H](Nc2ccc3ncc(-c4cccc(C(F)(F)F)c4)n3n2)CC1 | enzyme activity | inhibitor | – | 1 µM | remaining activity | 22.4%
COc1cccc2c(NCc3ccccc3)nc(-n3c(N)nc4ccccc43)nc12 | target engagement in cells | inhibitor | chemoproteomics | 20 mM | inhibition | -15.9%
CC/C(=N\NC(=O)NCc1cccc(O)c1)c1ccc(O)c(C)c1O | enzyme activity | inhibitor | – | 0.1 µM | inhibition | 0.5%
COc1cc2ncnc(Nc3ccc(F)c(Cl)c3)c2cc1OCCCN1CCOCC1 | cell-free assay | – | – | 0.5 µM | remaining signal | 92.2%
CC(=O)c1c(NS(C)(=O)=O)c2cc(-c3ccc(Cl)cc3)c(-c3ccc(Cl)cc3Cl)nc2n(C)c1=O | cell-free assay | – | competition with immobilised ligand | 1 µM | remaining binding | 92%
CNC(=O)c1cc2c(Oc3ccc(NC(=O)C4(C(=O)Nc5ccc(F)cc5)CC4)cc3)ccnc2cc1OC | enzyme activity | inhibitor | radiometric | 1 µM | inhibition | 72%
COc1cccc(CNC(=O)c2nc3scc(COCc4ccc(C(=O)O)cc4)c3c(=O)[nH]2)c1 | cell-free assay | – | competition with immobilised ligand | 1 µM | remaining binding | 81.1%
O=C1NC(=O)c2cc(Nc3ccc(F)cc3)c(Nc3ccc(F)cc3)cc21 | cell-free assay | – | – | 0.5 µM | remaining signal | 99.4%
CC(C)c1ccc(NC(=O)c2cccs2)c(-c2nc3ccccc3[nH]c2=O)c1 | enzyme activity | inhibitor | – | 1 µM | activity vs control | 103%
Cc1nc(C2CCN(C(=O)c3ccc(OC(F)(F)F)cc3N)CC2)c2ncc(N3CCN(C)CC3)cc2n1 | cell-free assay | – | competition with immobilised ligand | 1 µM | remaining binding | 96%
CCN(CC)CCNC(=O)c1c(C)[nH]c(/C=C2\C(=O)Nc3ccc(F)cc32)c1C | enzyme activity | inhibitor | – | 0.3 µM | inhibition | 35%
Cc1cc(-n2nc(Cc3cc(F)cc(C(F)(F)F)c3)nc2C)ccc1C(N)=O | cell-free assay | – | competition with immobilised ligand | 1 µM | remaining binding | 100%
N#CCCc1ccc2c(c1)-c1[nH]c3ccc([N+](=O)[O-])cc3c1CC(=O)N2 | cell-free assay | – | – | 0.5 µM | remaining signal | 52.2%
CNc1cccc2cc(C(=O)Nc3ccc(C(=O)O)cc3)c(=O)[nH]c12 | enzyme activity | inhibitor | – | 10 µM | inhibition | 6.9%

Structure (SMILES) | read-out | action | technique | concentration | measurement | value
O=c1c2ccccc2[nH]c(=S)n1CCN1CCC(=C(c2ccc(F)cc2)c2ccc(F)cc2)CC1 | enzyme activity | inhibitor | – | 0.5 µM | remaining activity | 102%
CNC(=O)Nc1ccc2c(c1)CC[C@@]21OC(=O)N(CC(=O)N(Cc2ccc(F)cc2)[C@@H](C)C(F)(F)F)C1=O | cell-free assay | – | competition with immobilised ligand | 1 µM | remaining binding | 100%
O=C1Nc2ccc(Cl)cc2C1=Cc1cc(Cl)c(O)c(Cl)c1 | cell-free assay | – | – | 0.5 µM | remaining signal | 73%
CNCc1ccc(-c2cc(-c3nc(-c4ccc(S(=O)(=O)C(C)C)cc4)cnc3N)on2)cc1 | enzyme activity | inhibitor | – | 0.4 µM | inhibition | 9%
CN([C@@H]1CCc2c(CC(=O)O)c3cc(S(C)(=O)=O)ccc3n2C1)S(=O)(=O)c1ccc(F)cc1 | cell-free assay | – | competition with immobilised ligand | 1 µM | remaining binding | 99%
COc1cc2ncnc(Nc3ccc(Oc4ccccc4)c(C)c3C)c2cc1OC | enzyme activity | inhibitor | – | 1 µM | inhibition | 42%
Cc1nc(Cc2cccc(C(F)(F)F)c2)sc1-c1ccc(C(N)=O)nc1 | cell-free assay | – | competition with immobilised ligand | 1 µM | remaining binding | 100%
CNC(=O)c1cc(Oc2ccc(NC(=O)Nc3ccc(Cl)c(C(F)(F)F)c3)cc2)ccn1 | enzyme activity | inhibitor | – | 10 µM | inhibition | 44%
C=CC(=O)Nc1cc(Nc2nccc(Nc3cc(Cl)c(F)cc3C(C)(C)O)n2)c(OC)cc1N1CC[C@@H](N(C)C)C1 | enzyme activity | inhibitor | – | 1 µM | inhibition | 23%
CC(C)(C)c1nc(-c2cccc(NS(=O)(=O)c3c(F)cccc3F)c2F)c(-c2ccnc(N)n2)s1 | enzyme activity | inhibitor | radiometric | 1 µM | remaining activity | 36%
Cc1ccc(NC(=O)c2ccc(C)c(C(F)(F)F)c2)cc1C#Cc1nn(C2CCC(O)CC2)c2ncnc(N)c12 (stereo not shown) | cell-free assay | – | – | 10 µM | remaining signal | 0%
COc1ccc2c(O[C@@H]3C[C@H]4C(=O)N[C@]5(C(=O)O)CC5/C=C\CCCCC[C@H](NC(=O)OC5CCCC5)C(=O)N4C3)cc(-c3csc(NC(=O)C(C)C)n3)nc2c1C (stereo partly shown) | cell-free assay | – | competition with immobilised ligand | 1 µM | remaining binding | 100%
Cn1cnc(Br)c1C1=CN(c2ncnc3[nH]cnc23)CCS1 | enzyme activity | inhibitor | radiometric | 50 nM | inhibition | 21.6%
COc1cc(OC)c(C=C2C(O)=Nc3ccccc32)c(OC)c1 | cell-free assay | inhibitor | – | 0.5 µM | remaining signal | 100%
CCCOc1ccc(OC)c(F)c1C(=O)c1ccc(C(=O)N[C@@H]2CNC[C@H]2NC(=O)c2ccc3[nH]ncc3c2)cc1 | enzyme activity | inhibitor | – | 10 µM | remaining activity | 69%
